Consider 17 compounds from publication PMC6136361 (Journal of Enzyme Inhibition and Medicinal Chemistry, 2018).

Where “and” joins values, the source holds several entries; their conditions need not be identical. Equal values may be shown once. Read-outs that look alike come from different tables or passages of the source.

For data set [1], the system named is HepG-2 cells. The data set is described as follows: Cytotoxicity, Sulforhodamine-B. It counts as cell-based, human. The note with it: for IC50: Homo sapiens.
The next data set deals with HCT-116 cells. The experiment in a line: Cytotoxicity, Sulforhodamine-B. It counts as cell-based. As to conditions: Homo sapiens. An outline of the steps:
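SRB viability: cells seeded at 5 × 10^4–10^5/well and left to attach 24 h. Test compound (DMSO, diluted in saline) at 0.001–100 µM for 48 h, four wells per concentration; vehicle-only controls. Fixed cold 50% TCA 1 h at 4 °C, stained 0.4% SRB in 1% acetic acid 30 min, dye solubilised in 10 mM tris base pH 10.5, OD 564 nm. Survival fraction = OD treated/OD control; IC50 from survival-concentration plot; repeated three times.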

For data set [2], the system named is HepG-2 cells. The data set is described as follows: DNA-flow cytometry cell cycle analysis. It counts as cell-based, human. As to conditions: HepG-2, at IC50, 24 h. Put shortly: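 HepG-2 cells exposed to test compound for 24 h, with an untreated control. Cells washed twice in ice-cold PBS, pelleted, fixed in ice-cold 70% ethanol, treated with 0.1 mg/mL RNase and stained with propidium iodide. DNA content measured by flow cytometry to give cell-cycle phase distribution. Fold change versus control; mean ± SEM, n = 4, one-way ANOVA with Tukey test.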

For data set [3], the system named is HepG-2 cells. The data set is described as follows: FITC-annexin V / PI staining for apoptosis. The format is cell-based, human. The note with it: HepG-2, at IC50, 24 h.
Another data set concerns p53. The experiment in a line: ELISA immunoassay of p53 level in HepG-2 cells. The format is cell-based, human. The note with it: HepG-2, at IC50, 24 h.
The next data set relates to Bcl-2. The data set is described as follows: ELISA immunoassay of Bcl-2 level in HepG-2 cells. It counts as cell-based, human. The note with it: HepG-2, at IC50, 24 h.
The subject of a further data set is Bax. The experiment in a line: ELISA immunoassay of Bax level in HepG-2 cells. The format is cell-based, human.
Another data set relates to caspase-3. The experiment in a line: ELISA immunoassay of active caspase-3 level in HepG-2 cells. It counts as cell-based, human. As to conditions: HepG-2, at IC50, 24 h.
In another data set the test system is caspase-7. The data set is described as follows: ELISA immunoassay of active caspase-7 level in HepG-2 cells. It counts as cell-based, human. As to conditions: HepG-2, at IC50, 24 h.
The target in the next data set is VEGFR-2 (Homo sapiens, UniProt P35968). The experiment in a line: biochemical. The format is biochemical.
The target in another data set is β-tubulin (Homo sapiens, UniProt P07437). The experiment in a line: β-tubulin polymerization inhibition assay. It counts as cell-based.
Setting [4] is: HepG2, 48 h, read-out: IC50 HepG-2.
The mark [5] stands for this setting: HCT-116, 48 h, read-out: IC50 HCT-116.
[6] abbreviates: HepG2, read-out: Experimental cytotoxicity pIC50 (converted).

Sequence of β-tubulin (P07437 whole entry): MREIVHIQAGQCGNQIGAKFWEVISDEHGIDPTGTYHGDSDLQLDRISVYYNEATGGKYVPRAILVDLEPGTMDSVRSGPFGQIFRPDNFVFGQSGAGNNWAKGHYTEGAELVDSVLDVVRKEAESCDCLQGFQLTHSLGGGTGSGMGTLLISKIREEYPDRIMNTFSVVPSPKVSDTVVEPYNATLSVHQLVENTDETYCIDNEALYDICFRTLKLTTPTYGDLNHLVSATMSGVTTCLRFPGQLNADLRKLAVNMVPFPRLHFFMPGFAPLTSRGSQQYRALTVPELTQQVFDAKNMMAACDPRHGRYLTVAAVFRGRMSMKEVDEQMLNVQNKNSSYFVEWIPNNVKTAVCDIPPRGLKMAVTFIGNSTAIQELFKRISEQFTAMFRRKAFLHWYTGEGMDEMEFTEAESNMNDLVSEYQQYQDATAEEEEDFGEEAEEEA
Sequence of β-tubulin (P68363 whole entry partner): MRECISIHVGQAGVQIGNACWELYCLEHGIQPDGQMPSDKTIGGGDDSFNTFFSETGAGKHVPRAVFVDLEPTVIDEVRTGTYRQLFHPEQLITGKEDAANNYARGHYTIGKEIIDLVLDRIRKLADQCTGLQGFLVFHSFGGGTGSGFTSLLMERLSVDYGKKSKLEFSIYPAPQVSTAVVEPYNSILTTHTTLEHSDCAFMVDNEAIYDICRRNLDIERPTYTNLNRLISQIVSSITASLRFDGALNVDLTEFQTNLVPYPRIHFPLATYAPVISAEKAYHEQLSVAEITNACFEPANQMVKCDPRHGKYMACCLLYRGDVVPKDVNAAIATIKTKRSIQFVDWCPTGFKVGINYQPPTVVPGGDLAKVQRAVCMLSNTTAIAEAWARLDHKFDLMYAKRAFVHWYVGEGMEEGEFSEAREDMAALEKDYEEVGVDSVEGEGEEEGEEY
Sequence of VEGFR-2 (P35968 20-1356): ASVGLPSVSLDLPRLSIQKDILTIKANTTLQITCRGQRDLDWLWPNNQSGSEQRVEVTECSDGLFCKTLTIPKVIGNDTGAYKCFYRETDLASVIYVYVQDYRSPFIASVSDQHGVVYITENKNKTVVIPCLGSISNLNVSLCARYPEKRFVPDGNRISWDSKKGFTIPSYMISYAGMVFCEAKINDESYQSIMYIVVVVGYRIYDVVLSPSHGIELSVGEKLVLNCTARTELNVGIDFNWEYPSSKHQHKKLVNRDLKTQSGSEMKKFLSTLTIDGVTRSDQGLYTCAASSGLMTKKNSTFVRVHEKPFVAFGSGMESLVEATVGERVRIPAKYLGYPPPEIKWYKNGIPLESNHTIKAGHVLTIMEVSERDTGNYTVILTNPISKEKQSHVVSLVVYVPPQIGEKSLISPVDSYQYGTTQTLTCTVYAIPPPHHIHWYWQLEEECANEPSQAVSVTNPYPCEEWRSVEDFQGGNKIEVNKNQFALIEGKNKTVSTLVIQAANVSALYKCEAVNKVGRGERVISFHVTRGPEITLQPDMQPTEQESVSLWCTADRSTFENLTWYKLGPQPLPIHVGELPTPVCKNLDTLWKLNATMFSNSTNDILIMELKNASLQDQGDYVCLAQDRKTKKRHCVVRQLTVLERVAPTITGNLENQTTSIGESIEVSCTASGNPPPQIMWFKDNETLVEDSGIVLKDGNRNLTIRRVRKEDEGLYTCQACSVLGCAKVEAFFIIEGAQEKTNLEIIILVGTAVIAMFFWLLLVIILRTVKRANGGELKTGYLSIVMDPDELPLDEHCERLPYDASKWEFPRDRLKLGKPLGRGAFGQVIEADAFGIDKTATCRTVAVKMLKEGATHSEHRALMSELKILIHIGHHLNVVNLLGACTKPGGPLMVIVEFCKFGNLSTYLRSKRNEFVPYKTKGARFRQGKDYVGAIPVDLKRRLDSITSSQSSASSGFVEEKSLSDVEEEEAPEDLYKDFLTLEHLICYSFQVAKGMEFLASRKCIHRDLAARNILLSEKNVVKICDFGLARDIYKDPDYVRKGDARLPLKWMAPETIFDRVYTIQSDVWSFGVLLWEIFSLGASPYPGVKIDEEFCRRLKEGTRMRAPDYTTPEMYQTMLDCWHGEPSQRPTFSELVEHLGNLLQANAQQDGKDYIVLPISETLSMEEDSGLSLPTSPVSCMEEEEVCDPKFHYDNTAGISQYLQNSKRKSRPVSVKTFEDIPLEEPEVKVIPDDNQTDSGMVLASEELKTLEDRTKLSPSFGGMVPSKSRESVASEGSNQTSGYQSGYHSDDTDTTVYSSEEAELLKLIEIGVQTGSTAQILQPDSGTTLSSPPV

With `COc1ccc(NC(=O)c2c(Nc3ccccc3)sc(C#N)c2NC(=O)CNc2ccccc2)cc1` [Compound 4, 5-Cyano-N-(4-methoxyphenyl)-2-phenylamino-4-(2-phenylamino-acetamido)thiophene-3-carboxamide], the IC50 in the data set with HepG-2 cells [1] (setting [4]) was 74.3 ± 5.98 µM; with HCT-116 cells (setting [5]) it was 64.1 ± 7.51 µM.
Take `COc1ccc(NC(=O)c2c(Nc3ccccc3)sc(C#N)c2NC(=O)CNc2ccc(Cl)cc2)cc1` [Compound 5, 4-[2-(4-Chlorophenyl)aminoacetamido]-5-cyano-N-(4-methoxyphenyl)-2-phenylaminothiophene-3-carboxamide]: the “fold higher cytotoxicity than Sorafenib” value in the data set with HepG-2 cells [1] (HepG-2 cells) was 2.31 fold and 2.3 fold. The IC50 in the data set with HepG-2 cells [1] (setting [4]) is 1.92 ± 0.12 µM; in the data set with HepG-2 cells [1] (HepG2, read-out: HepG-2 IC50) it was 1.92 µM; with HCT-116 cells (setting [5]) it was 7.83 ± 0.61 µM. Besides, in the data set on HepG-2 cells [2], the “G2/M arrest, fold increase compared to the control” value was “about 2 fold”. In the data set with HepG-2 cells [2] (control 0.10%), the “apoptotic sub-G1 cell population” value was determined as 8.23%. In addition, the “early apoptosis fold increase vs control” value with HepG-2 cells [3] is reported as 8 fold. Further, the “late apoptosis fold increase vs control” value in the data set with HepG-2 cells [3] was found to be 23 fold. Also, the “late apoptotic cells percentage (Q2)” value with HepG-2 cells [3] (control 0.34%) was found to be 7.85%. The “early apoptotic cells percentage (Q4)” value in the data set on HepG-2 cells [3] (control 0.72%) is 5.47%. For the same compound, the “p53 protein level, fold increase compared with the control” value in the data set on p53 is reported as “about 3.4 fold”. The “Bcl-2 level, fold decrease compared to the control” value with Bcl-2 amounted to 2.2 fold. Also, the “Bax/Bcl-2 ratio, fold elevation compared to the control” value in the data set with Bax (HepG-2, at IC50) is on record as 30 fold. Moreover, the “Bax level, fold increase compared to the control” value in the data set on Bax (HepG-2, at IC50, 24 h) is listed as 6.6 fold. Further, in the data set on caspase-3, the “caspase-3 level, fold increase compared to the control” value is recorded as “about 11.2 fold”. In addition, in the data set with caspase-7, the “caspase-7 level, fold increase compared to the control” value is given as about 6.9 fold. Also, the “fold more potent than Sorafenib against VEGFR-2” value at VEGFR-2 worked out at 4 fold. On β-tubulin (at their IC50 values on HepG-2 cells), the “%β-TUB polymerization inhibition” value was found to be 72.61 ± 0.14%. Further, the β-tubulin polymerization inhibition at β-tubulin (at their IC50 values, HepG-2 cells) was 72% and 73%.
For the compound `COc1ccc(NC(=O)c2c(Nc3ccccc3)sc(C#N)c2NC(=O)CNc2ccc(Br)cc2)cc1` [Compound 6, 4-[2-(4-Bromophenyl)amino-acetamido]-5-cyano-N-(4-methoxyphenyl)-2-phenylaminothiophene-3-carboxamide], the IC50 in the data set with HepG-2 cells [1] (setting [4]) was 3.51 ± 0.22 µM; in the data set with HepG-2 cells [1] (setting [6]), 3.5 µM; with HepG-2 cells [1] (HepG2, read-out: HepG-2 IC50), 3.51 µM; in the data set on HCT-116 cells (setting [5]), 3.13 ± 0.21 µM; against VEGFR-2, 0.93 ± 0.19 µM.
As to `COc1ccc(NC(=O)c2c(Nc3ccccc3)sc(C#N)c2NC(=O)CNc2ccc(C)cc2)cc1` [Compound 7, 5-Cyano-N-(4-methoxyphenyl)-2-phenylamino-4-[2-(4-methylphenyl)amino-acetamido]thiophene-3-carboxamide], the IC50 in the data set with HepG-2 cells [1] (setting [4]) was 24.3 ± 1.96 µM; in the data set on HepG-2 cells [1] (setting [6]) it was 24 µM; with HCT-116 cells (setting [5]), 18.4 ± 1.23 µM.
The like results for `COc1ccc(NC(=O)c2c(Nc3ccccc3)sc(C#N)c2NC(=O)CNc2ccc(O)cc2)cc1` [Compound 8, 5-Cyano-N-(4-methoxyphenyl)-4-[2-(4-hydroxyphenyl)amino-acetamido]-2-phenylaminothiophene-3-carboxamide] were, in that order, 10.4 ± 1.08 µM, 10.4 µM and 16.2 ± 1.52 µM.
The like results for `COc1ccc(NCC(=O)Nc2c(C#N)sc(Nc3ccccc3)c2C(=O)Nc2ccc(OC)cc2)cc1` [Compound 9, 5-Cyano-N-(4-methoxyphenyl)-4-[2-(4-methoxyphenyl)amino-acetamido]-2-phenylaminothiophene-3-carboxamide] were, in that order, 14.3 ± 1.23 µM, 14 µM and 21.4 ± 1.92 µM.
`COc1ccc(NC(=O)c2c(Nc3ccccc3)sc(C#N)c2NC(=O)CNc2ccc([N+](=O)[O-])cc2)cc1` [Compound 10, 5-Cyano-N-(4-methoxyphenyl)-4-[2-(4-nitrophenyl)aminoacetamido]-2-phenylaminothiophene-3-carboxamide]: the IC50 in the data set with HepG-2 cells [1] (setting [4]) was 9.71 ± 0.86 µM; in the data set with HepG-2 cells [1] (setting [6]) it was 9.7 µM; in the data set on HepG-2 cells [1] (HepG2, read-out: HepG-2 IC50), 9.71 µM; with HCT-116 cells (setting [5]), 5.12 ± 0.42 µM; at VEGFR-2 it was 3.92 ± 0.16 µM.
Turning to `COc1ccc(NC(=O)c2c(Nc3ccccc3)sc(C#N)c2NC(=O)CNc2ccccc2Cl)cc1` [Compound 11, 5-Cyano-N-(4-methoxyphenyl)-4-[2-(2-chlorophenyl)aminoacetamido]-2-phenylaminothiophene-3-carboxamide], the IC50 in the data set with HepG-2 cells [1] (setting [4]) is 31.3 ± 3.61 µM; with HCT-116 cells (setting [5]), 52.2 ± 5.54 µM.
`COc1ccc(NC(=O)c2c(Nc3ccccc3)sc(C#N)c2NC(=O)CNc2ccccc2[N+](=O)[O-])cc1` [Compound 12, 5-Cyano-N-(4-methoxyphenyl)-4-[2-(2-nitrophenyl)amino-acetamido]-2-phenylaminothiophene-3-carboxamide]: the IC50 in the data set on HepG-2 cells [1] (setting [4]) came out at 43.3 ± 4.23 µM; in the data set on HCT-116 cells (setting [5]), 60.1 ± 7.41 µM.
Turning to `COc1ccc(NC(=O)c2c(Nc3ccccc3)sc(C#N)c2NC(=O)CNc2ccc(OC)c(OC)c2)cc1` [Compound 13, 5-Cyano-N-(4-methoxyphenyl)-4-[2-(3,4-dimethoxyphenyl)amino-acetamido]-2-phenylaminothiophene-3-carboxamide], the IC50 is 15.2 ± 1.62 µM in the data set with HepG-2 cells [1] (setting [4]), 15.2 µM in the data set on HepG-2 cells [1] (setting [6]) and 10.3 ± 1.31 µM with HCT-116 cells (setting [5]).
The like results for `COc1ccc(NC(=O)c2c(Nc3ccccc3)sc(C(=O)NN=Cc3ccccc3)c2NC(C)=O)cc1` [Compound 16, 4-Acetamido-5-(2-benzylidenehydrazinocarbonyl)-N-(4-methoxyphenyl)-2-phenylaminothiophene-3-carboxamide] were, in that order, 21.4 ± 2.91 µM, 21 µM and 19.2 ± 1.46 µM.
For `COc1ccc(NC(=O)c2c(Nc3ccccc3)sc(C(=O)NN=Cc3ccc(Cl)cc3)c2NC(C)=O)cc1` [Compound 17, 4-Acetamido-5-[2-(4-chlorobenzylidene)hydrazinocarbonyl]-N-(4-methoxyphenyl)-2-phenylaminothiophene-3-carboxamide], the IC50 is 9.5 ± 0.86 µM in the data set on HepG-2 cells [1] (setting [4]); 9.5 µM with HepG-2 cells [1] (setting [6]); 9.5 µM with HepG-2 cells [1] (HepG2, read-out: HepG-2 IC50); 9.24 ± 1.02 µM in the data set on HCT-116 cells (setting [5]); 5.91 ± 0.23 µM against VEGFR-2.
For `COc1ccc(NC(=O)c2c(Nc3ccccc3)sc(C(=O)NN=Cc3ccc(Br)cc3)c2NC(C)=O)cc1` [Compound 18, 4-Acetamido-5-[2-(4-bromobenzylidene)hydrazinocarbonyl]-N-(4-methoxyphenyl)-2-phenylaminothiophene-3-carboxamide], the results for the IC50 in the data set on HepG-2 cells [1] (setting [4]), in the data set with HepG-2 cells [1] (setting [6]) and in the data set on HCT-116 cells (setting [5]) were 10.1 ± 1.12 µM, 10.4 µM and 7.41 ± 0.62 µM, respectively.
`COc1ccc(NC(=O)c2c(Nc3ccccc3)sc(C(=O)NN=Cc3ccc(C)cc3)c2NC(C)=O)cc1` [Compound 19, 4-Acetamido-5-[2-(4-methylbenzylidene)hydrazinocarbonyl]-N-(4-methoxyphenyl)-2-phenylaminothiophene-3-carboxamide]: the IC50 in the data set with HepG-2 cells [1] (setting [4]) was 12.2 ± 1.31 µM; in the data set with HepG-2 cells [1] (setting [6]) it was 12.2 µM; in the data set on HCT-116 cells (setting [5]), 21.4 ± 1.82 µM.
Regarding `COc1ccc(C=NNC(=O)c2sc(Nc3ccccc3)c(C(=O)Nc3ccc(OC)cc3)c2NC(C)=O)cc1` [Compound 20, 4-Acetamido-5-[2-(4-methoxybenzylidene)hydrazinocarbonyl] -N-(4-methoxyphenyl)-2-(phenylamino)thiophene-3-carboxamide], the IC50 was 4.96 ± 0.45 µM in the data set on HepG-2 cells [1] (setting [4]); 8.7 µM with HepG-2 cells [1] (setting [6]); 4.96 µM in the data set with HepG-2 cells [1] (HepG2, read-out: HepG-2 IC50); 3.12 ± 0.31 µM with HCT-116 cells (setting [5]); 1.71 ± 0.21 µM against VEGFR-2.
In the case of `COc1ccc(NC(=O)c2c(Nc3ccccc3)sc(C(=O)NN=Cc3cc(OC)c(OC)c(OC)c3)c2NC(C)=O)cc1` [Compound 23, 4-Acetamido-N-(p-methoxyphenyl)-2-phenylamino-5-[2-(3,4,5-trimethoxybenzylidene)hydrazinocarbonyl]thiophene-3-carboxamide], the IC50 with HepG-2 cells [1] (setting [4]) is 10.82 ± 0.065 µM; with HepG-2 cells [1] (setting [6]) it was 5.1 µM; in the data set with HepG-2 cells [1] (HepG2, read-out: HepG-2 IC50), 10.8 µM; in the data set with HCT-116 cells (setting [5]) it was 6.46 ± 0.49 µM; on VEGFR-2, 5.21 ± 0.32 µM.
As for `CNC(=O)c1cc(Oc2ccc(NC(=O)Nc3ccc(Cl)c(C(F)(F)F)c3)cc2)ccn1` [Sorafenib, reference compound], the IC50 with HepG-2 cells [1] (HepG2, read-out: HepG-2 IC50) was 4.43 µM; with HCT-116 cells (HCT-116, read-out: IC50 against HCT-116 cells), 3.22 µM.
